{"source": "ChEMBL document CHEMBL4433206", "about": "“Novel Lysine-Based Thioureas as Mechanism-Based Inhibitors of Sirtuin 2 (SIRT2) with Anticancer Activity in a Colorectal Cancer Murine Model” (J Med Chem, 2019)", "key": {"[1]": {"tested_on": "MDA-MB-231", "experiment": "Potency index, ratio of TM GI50 to compound GI50 for growth inhibition of human MDA-MB-231 cells", "format": "functional"}, "[2]": {"tested_on": "MCF7", "experiment": "Potency index, ratio of TM GI50 to compound GI50 for growth inhibition of human MCF7 cells", "format": "functional"}, "[3]": {"tested_on": "CCD-841CoN", "experiment": "Growth inhibition of human CCD-841-CoN cells after 72 hrs by CellTiter-Blue assay", "format": "cell-based", "method_in_brief": "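3000 cells/well seeded, 20 h at 37 °C. Inhibitor added at final 1–100 μM, then 72 h at 37 °C. Viability read by CellTiter-Blue after 4 h at 37 °C, fluorescence 560 nm excitation/590 nm emission. GI50 derived.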"}}, "data": [{"molecule": "CCCCCCCCCCNC(=S)NCCCC[C@H](NC(=O)OCc1ccccc1)C(=O)Nc1ccccc1", "values": [{"measurement": "RatioGI50", "setting": "[1]", "value": 2}, {"measurement": "RatioGI50", "setting": "[2]", "value": 2}, {"measurement": "GI50", "setting": "[3]", "value": 47.4, "unit": "µM"}]}]}
